Data: ChEMBL document CHEMBL1150796, “A novel fluorescence intensity screening assay identifies new low-molecular-weight inhibitors of the gp41 coiled-coil domain of human immunodeficiency virus type 1” (Antimicrob Agents Chemother, 2007)
Square brackets hold non-standard residues; d marks the D form. Peptide text beside a SMILES is read from it. Aib = CC(C)(N)C(=O)O

Legend:
[1] = Inhibition of HIV1 gp41 by metallopeptide-based fluorescence assay; design: species or system Human immunodeficiency virus 1
Method in brief: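 HR1 coiled-coil metallopeptide receptor [Fe(II)(env2.0)3]2+ (7.2 μM final) was mixed with LY-labelled HR2 probe C18-Aib-LY (1 μM) and 20 μM inhibitor in 25 mM Tris, 25 mM sodium acetate pH 7.0, 0.01% Tween 20, 4% DMSO. Inhibitor displacement relieved quenching; fluorescence was read at ex 425/em 540 nm. Signal was taken as primary/control scan ratio and Ki derived from binding equations.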

[2] = system: Human immunodeficiency virus 1; assay: Antiviral activity against HIV1 assessed as inhibition of fusion of gp160 expressing human HeLa cells and CCR5-expressing Tat-long terminal repeat luciferase reporter cells; format: functional, organism-based; conditions: Human immunodeficiency virus 1, HeLa
Method in brief: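 Cell-cell fusion run by a collaborating lab: HeLa effector cells with inducible gp160 expression were mixed with CCR5-expressing Tat-LTR-luciferase reporter cells, and syncytium formation was scored. DMSO in cell culture was capped at 1%.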

[3] = Inhibition of HIV1 gp41 by metallopeptide-based fluorescence assay using dose response study; design: species or system Human immunodeficiency virus 1
Method in brief: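 Competitive dose-response with 7.2 μM Fe(II) HR1 metallopeptide receptor and 1 μM C18-Aib-LY probe across varying inhibitor concentrations. Buffer was pH 7.0 Tris/acetate with 0.01% Tween 20 and 4% DMSO; read at ex 425/em 540 nm, relative to free-probe maximum. Curves were fit to equations 5 and 8 for Ki; three independent experiments, mean ± SD.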

[4] = system: Human immunodeficiency virus 1; assay: Antiviral activity against HIV1 assessed as syncytium inhibition by cell-cell fusion assay; format: functional, organism-based
Method in brief: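 HIV-1 fusion run as a cell-cell assay: HeLa effector cells with inducible gp160 expression were paired with CCR5-expressing reporter cells carrying Tat-responsive LTR-luciferase, with luciferase as the read-out. DMSO in culture was capped at 1%.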

[5] = system: Human immunodeficiency virus 1; assay: Antiviral activity against HIV1 assessed as six-helix bundle formation assay; format: functional

Row | Ki [1] | IC50 [2] | Ki [3] | Structure (SMILES) | IC50 [4] | IC50 [5]
1 | 1200 nM | 8000 nM | 1340 nM | O=C(O)c1ccc(NC(=O)c2cccc(Cc3ccc(F)cc3)c2)c(Cc2cccc([N+](=O)[O-])c2)c1 | – | –
2 | – | – | – | O=C(O[C@@H]1Cc2c(O)cc(O)cc2O[C@H]1c1cc(O)c(O)c(O)c1)c1cc(O)c(O)c(O)c1 (single isomer, unassigned) [GALLOCATECHIN GALLATE] | 4320 nM | –
3 | – | – | – | O=C(O[C@@H]1Cc2c(O)cc(O)cc2O[C@@H]1c1cc(O)c(O)c(O)c1)c1cc(O)c(O)c(O)c1 [EPIGALOCATECHIN GALLATE] | – | 19900 nM
4 | 1150 nM | 8000 nM | 1510 nM | O=C(O)c1ccc(NC(=O)c2cccc(Cc3cccc4cccnc34)c2)c(Cc2cccc(F)c2)c1 | – | –

Row | Structure (SMILES) | Ki [1] | IC50 [2] | Ki [3] | IC50 [4] | IC50 [5]
5 | CC[C@H](C)[C@H](NC(=O)[C@H](CC(C)C)NC(=O)[C@H](CO)NC(=O)[C@@H](NC(=O)[C@H](Cc1ccc(O)cc1)NC(=O)[C@H](CC(N)=O)NC(=O)C(C)(C)NC(=O)[C@@H](NC(=O)[C@H](CCC(=O)O)NC(=O)[C@H](CCCNC(=N)N)NC(=O)[C@H](CC(=O)O)NC(=O)[C@H](Cc1c[nH]c2ccccc12)NC(=O)[C@H](CCC(=O)O)NC(=O)C(C)(C)NC(=O)[C@H](Cc1c[nH]c2ccccc12)NC(=O)[C@@H](NC(=O)[C@H](CCSC)NC(C)=O)[C@@H](C)O)[C@@H](C)CC)[C@@H](C)O)C(=O)N[C@@H](CS)C(N)=O (Ac-MTW[Aib]EWDREI[Aib]NYTSLIC-NH2) | 600 nM | – | 800 nM | – | –
